A short description of series [1]: Ratio is Kinetic constant (Kcat) / Inactivation constant (Kinact) of the MAO B. The gist of the method: (§1)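 Turnover from H2O2 release: bovine MAO B with amine at several concentrations in 100 mM Tris-HCl pH 9.00, 25 °C, 90 s (1–2 min for some); leuco crystal violet/horseradish peroxidase in acetate pH 4.5 added, A596 converted via extinction coefficient. Km and kcat from Hanes plots; ratio is kcat over kinact from time-dependent inactivation.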

The target in series [2] is T1, Amine oxidase [flavin-containing] B (Bos taurus, UniProt P56560).
T1 sequence (P56560 whole entry): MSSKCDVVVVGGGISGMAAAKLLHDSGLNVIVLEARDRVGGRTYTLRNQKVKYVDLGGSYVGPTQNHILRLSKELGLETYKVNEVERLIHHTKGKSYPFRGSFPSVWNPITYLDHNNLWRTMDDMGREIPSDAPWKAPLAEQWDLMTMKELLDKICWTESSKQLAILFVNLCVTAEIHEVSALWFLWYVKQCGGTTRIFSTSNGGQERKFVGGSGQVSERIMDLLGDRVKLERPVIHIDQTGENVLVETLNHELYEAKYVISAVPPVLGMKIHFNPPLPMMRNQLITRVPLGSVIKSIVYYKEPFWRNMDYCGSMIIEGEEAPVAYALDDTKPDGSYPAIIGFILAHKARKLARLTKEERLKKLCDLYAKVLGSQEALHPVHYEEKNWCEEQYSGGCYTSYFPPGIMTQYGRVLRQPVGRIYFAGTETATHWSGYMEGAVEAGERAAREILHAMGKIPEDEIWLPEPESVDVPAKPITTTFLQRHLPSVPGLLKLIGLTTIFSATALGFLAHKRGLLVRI
As to the kind of experiment: Kinetic constant (KI) was calculated by inhibition of monoamino oxidase B (MAO B). The essentials:
(§2)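 Bovine liver MAO B (isolated by published method), 25 °C, 100 mM Tris-HCl pH 9.00. Enzyme incubated with several inactivator concentrations; aliquots withdrawn periodically and residual activity read by benzylamine oxidation (OD change at 250 nm). Irreversibility tested by 24 h dialysis against Tris-HCl pH 9.0.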

Series [3] addresses T1, Amine oxidase [flavin-containing] B. As to the kind of experiment: Kinetic constant was calculated by inhibition of monoamino oxidase B (MAO B). The gist of the method: as §2
Series [4] shares this target. As to the kind of experiment: Kinetic constant was calculated by inhibition of monoamino oxidase B (MAO B); Inactive. The essentials:
as §2

The target is the same in series [5]. As to the kind of experiment: Kinetic constant (KI) was calculated by inhibition of monoamino oxidase B (MAO B); Inactive. The gist of the method: as §2
Series [6] is described as follows: Ratio of Kinetic constant (Kcat) / Inactivation constant (Kinact) of the MAO B; Inactive. The essentials:
as §1

The nature of series [7]: Ratio of Kinetic constant (Kcat) / Inactivation constant (Kinact) of the MAO B. The gist of the method: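 Bovine MAO B. For kcat, the enzyme was incubated for 1–2 min at 25 °C with several substrate concentrations in 100 mM Tris-HCl, pH 9.00. H2O2 was read as A596 after leuco crystal violet, peroxidase and pH 4.5 acetate were added, and kcat was taken from Hanes plots. For kinact, enzyme was incubated with varied inactivator concentrations (Tris-HCl, pH 9.00, 25 °C), and aliquots were assayed periodically.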

The Ki is a measure of affinity in units of concentration, obtained from inhibition or displacement.

For `CCCCCNCCC#N`, the Ratio in series [1] is 9091. Further, the Ki in series [2] was 5.79 mM; in series [3] it was 4.94 mM.

Consider `CCCCCNCC(=O)O`, for which the Ki entry in series [4] and in series [5] was “Not Active” throughout. For the same compound, in series [6], the Ratio result is “Not Active”.

For the compound `CCCCCNCC#N`, the Ratio in series [1] is recorded as 3394. The Ki in series [2] was 14 mM; in series [3], 4.94 mM.

Turning to `CCCCCNCC(=O)OCC`, the Ratio in series [7] came out at 4435. Further, the Ki in series [2] was 14.2 mM; in series [3], 2 mM.

Turning to `CCCCCNCC(N)=O` [MILACEMIDE], the Ratio in series [7] is listed as 26289. In addition, the results for the Ki in series [2] and in series [3] were 0.94 mM and 1.08 mM, respectively.

These data come from ChEMBL document CHEMBL1126593, “Inactivation of monoamine oxidase B by analogues of the anticonvulsant agent milacemide (2-(n-pentylamino)acetamide)” (J Med Chem, 1993).
